FLuc inh counter: Photinus pyralis luciferase inhibition counter-screen; P08659; ATPLite firefly luciferase biochemical luminescence, 10 min; inhibition, % at 10 µM; 200,000 compounds, 1.5% hits; AID 1006;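 active = inhibition above about 50% when tested at 10 µM, limit read from the data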
Target sequence (P08659 whole entry, looked up): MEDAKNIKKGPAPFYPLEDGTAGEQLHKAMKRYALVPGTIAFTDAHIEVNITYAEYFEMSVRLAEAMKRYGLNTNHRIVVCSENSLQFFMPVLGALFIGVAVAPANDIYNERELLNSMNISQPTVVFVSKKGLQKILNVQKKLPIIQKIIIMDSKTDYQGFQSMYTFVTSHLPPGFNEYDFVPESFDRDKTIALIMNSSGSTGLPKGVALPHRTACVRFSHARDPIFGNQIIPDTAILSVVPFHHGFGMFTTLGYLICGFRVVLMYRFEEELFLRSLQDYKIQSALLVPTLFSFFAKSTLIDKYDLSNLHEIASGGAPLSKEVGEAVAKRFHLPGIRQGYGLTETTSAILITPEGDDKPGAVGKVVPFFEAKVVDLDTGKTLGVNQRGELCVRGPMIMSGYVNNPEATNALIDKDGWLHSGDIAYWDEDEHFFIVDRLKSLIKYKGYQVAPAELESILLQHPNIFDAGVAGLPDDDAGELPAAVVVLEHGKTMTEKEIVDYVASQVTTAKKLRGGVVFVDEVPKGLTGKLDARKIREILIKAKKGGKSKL
PPC-1+TRAIL kill: compounds killing PPC-1 cancer cells with TRAIL present (potentiator screen, no TRAIL-free arm); 220,000 compounds, 0.41% hits; AID 1443; cell killing (% activity), % at 4 µM or 5 µM; PPC-1 cells + TRAIL, ATPLite viability luminescence;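 active = cell killing above 50% in the first pass at 4 µM, then a duplicate retest at 5 µM averaging 50% or more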
FLuc act counter: firefly luciferase counter-screen for stimulation assays; P08659; ATPlite luciferase biochemical, luminescence, 10 min; 0 = ATP-free wells, 1 = DMSO control; activation factor at 10 µM; 200,000 tested, under 10 active; AID 1027;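 active = luciferase activation factor, scaled between plate controls, of at least 2 with compound at 10 µM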
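assay system = Luciferase/luciferin detection reagent, cell-free biochemical luciferase assay | also added = ATP substrate | times = 10 min post-reagent at room temperature | measured by = luminescence from luciferase reaction | measure = luciferase activation, seen as luminescence increase over controls | benchmarks = low control with PBS replacing ATP, high control enzyme plus ATP without compound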
C8 TRAIL sens: sensitizes caspase-8 expressing cells to TRAIL | NB7+C8 cells + TRAIL, ATPlite viability luminescence | inhibition (viability loss, TRAIL sensitization), % at 10 µM | 360,000 compounds, 1% hits | AID 624354;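 active = compounds causing at least 50% loss of cell viability in the single-dose screen, relative to plate controls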
PPC1 cytotox: kills PPC-1 cells. 1,200 compounds, 50% hits. cytotoxicity, % at 5 µM. PPC-1 viability, ATPlite luminescence, overnight. AID 1447. shares compounds with PPC-1+TRAIL kill;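 active = reconfirmed compounds whose average cytotoxicity reaches 50% or more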
Hits are given with their value; 0 = inactive; - = no result shown. This is a sample that favours compounds with a hit; in the whole collection about 1.5% have one here.

SMILES	FLuc inh counter	PPC-1+TRAIL kill	FLuc act counter	C8 TRAIL sens	PPC1 cytotox
Cc1cccc2c(C(=O)O)cc(-c3cccnc3)nc12	0	0	0	0	0
CCOC(=O)c1nn(-c2ccccc2)cc1O	-	0	-	0	-
COc1cccc2sc(Nc3nc(-c4ccccn4)cs3)nc12	0	0	0	0	0
CCOC(=O)Cc1csc(NC(=O)/C=C\c2ccccc2Cl)n1	55.6	0	0	0	-
COc1cc2c3nnc(-c4ccc(F)cc4)c-3cn(Cc3ccc(C)cc3)c2cc1OC	0	0	0	84	-
COCCn1c(C)cc(C2=NNC(=Nc3ccccc3F)SC2)c1C	82	0	0	0	-
CC1CC(=O)Nc2ccccc2N1C(=O)Nc1ccc(F)cc1 (stereo unspecified)	-	0	-	0	0
O=C(c1cc2ccccc2o1)N1CCN(c2ccccn2)CC1	-	-	-	0	-
COc1cccc(C(=O)N2CCC(CCC(=O)Nc3cccc(C)c3)CC2)c1	-	-	-	0	-
Cc1cccc(N2C(=S)NC3c4ccccc4OC2(C)C3C(=O)N(C)C)c1 (stereo unspecified)	0	0	0	0	0
CS(=O)(=O)c1ncc(Cl)c(C(=O)Nc2ccc3ccccc3c2)n1	0	0	0	0	-
Cc1ccc(-n2nnc(-c3nccs3)n2)cc1	95.6	82.5	0	87.3	81.7
c1ccc2nc(-c3ccc(N4CCOCC4)cc3)ccc2c1	88.3	73.0	0	72.9	77.1
CN(C)CCNC(=O)Cn1nc(C(F)F)cc1C1CC1	0	0	0	0	0
COc1ccc2c(=O)c(-c3nc(C)cs3)coc2c1	77.6	0	0	66.4	56.8
CCN1C(=O)[C@H]2[C@H]3CN=C(SCC(=O)c4ccccc4)N3[C@@](C)(C(=O)OC)[C@H]2C1=O	-	-	-	0	-
COc1cc(SC)ccc1C(=O)NCCNC(=O)c1nonc1N	-	-	-	0	-
O=C(N/N=C1\CCCc2ccccc21)c1ccc([N+](=O)[O-])cc1	61.3	0	0	0	-
Cc1ccc(C(=O)OCC(=O)Nc2cccc(S(=O)(=O)N3CCCCC3)c2)s1	-	-	-	0	-
CCC1SC(=NC(=O)c2ccc(Cl)c(Cl)c2)NC1=O (stereo unspecified)	59.0	0	0	0	-
Cc1ccc(C(=O)Nc2ncc3c(Cl)cccc3n2)cc1	94	74	0	83	67
CCc1c(C)sc(NC(=O)c2cc(CC(C)C)on2)c1C#N	0	0	0	0	0
CCOC(=O)CC1(NC(=O)c2cc(COc3cccc(OC)c3)on2)CCCCC1	-	-	-	0	-
O=C(Nc1nc2c(s1)CCCC2)c1cccs1	79.9	51.1	0	62.1	52.0
CC(=O)Nc1cnc(NC(=O)c2cccc(F)c2)cc1C	0	0	0	0	-
SMILES	FLuc inh counter	PPC-1+TRAIL kill	FLuc act counter	C8 TRAIL sens	PPC1 cytotox
CCNC(=O)C1(C)CCN(Cc2ccc(-c3ccccc3)cc2)C1 (stereo unspecified)	-	-	-	0	-
CN(C)/C=N/c1sc2c(c1C#N)CCC2	0	0	0	0	-
COc1ccc(CN2CCN(Cc3cc4ccccc4o3)CC2CCO)cc1C (stereo unspecified)	-	-	-	0	-
COC(=O)c1ccc2nc(NC(=O)C(C)(C)C)sc2c1	95.2	85.3	0	90.2	86.2
C#CCN(C[C@H]1[C@H](OC(=O)NCc2ccccc2F)[C@H](OC(=O)NCc2ccccc2F)C[C@@H](C(=O)OC)[C@H]1C(=O)OC)S(=O)(=O)c1ccc(C)cc1	-	-	-	0	-
O=C(Nc1cccnc1Cl)c1ccc2c(Cl)c3c(nc2c1)CCC3	91	63	0	76	65
COc1ccccc1-c1csc(C(O)(c2ccccc2)C(F)(F)F)n1 (stereo unspecified)	-	-	-	0	-
CCNC(=O)C1CCCN(C(=O)c2ccccc2F)CC1 (stereo unspecified)	-	-	-	0	-
CC(C)CC(=O)Nc1cccc(-c2cn3ccsc3n2)c1	0	0	0	0	-
C(=N\Nc1nc2ccccc2[nH]1)/c1cccc2cccnc12	-	53	-	0	52
CCOC(=O)N1CCN(C(=O)c2ccc(Cn3c(=S)[nH]c4ccc(Br)cc4c3=O)cc2)CC1	-	-	-	52.8	-
Cn1c(=O)c2cc(NC(=O)CCc3cccnc3)ccc2n1Cc1ccc(F)cc1	-	-	-	0	-
CCN(C[C@H]1N[C@@](C)(C(=O)OC)[C@H]2C(=O)N(C)C(=O)[C@@H]12)C(=O)c1ccc(C(C)(C)C)cc1	-	-	-	0	-
CCc1ccc(-c2ccc(SCC(=O)NCC3CCCO3)nn2)cc1 (stereo unspecified)	80	0	0	59	0
Cc1ccc(-c2nc3cc(N)ccc3o2)c(C)c1	78.3	0	0	58.0	0
O=C(Nc1ccc(-c2cn3ccsc3n2)cc1)C1CCCC1	88.0	72.6	0	78.9	73.3
CC1(CO)CCCC1NCCNC1CCCC1(C)CO (stereo unspecified)	-	-	-	0	-
CCn1nnc(NC(=O)c2ccc(C(C)(C)C)cc2)n1	82	57	0	78	0
COCCn1c(C)cc(C(=O)COC(=O)Cc2n[nH]c(=O)c3ccccc23)c1C	-	-	-	0	-
COc1ccc(C(=O)Nc2ccccc2C(=O)N/N=C/c2ccccn2)cc1OC	-	75.5	-	84.6	75.2
CC(C)(C)OC(=O)NCCc1onc(-c2ccccc2F)c1C(=O)O	-	-	-	0	-
Nc1ccc(-c2nc3cc(N)ccc3s2)cc1	89	0	0	60	54
CCC(C)C(NC(=O)c1ccccc1)C(=O)N1CCN(C(=O)c2ccccc2)CC1 (stereo unspecified)	-	-	-	0	-
CCN1CCN(C(=O)c2ccc3c(=O)n(CCc4ccccc4)c(=O)[nH]c3c2)CC1	-	-	-	0	-
Cc1ccc(NCc2ccccc2O)cc1	0	0	0	0	0
SMILES	FLuc inh counter	PPC-1+TRAIL kill	FLuc act counter	C8 TRAIL sens	PPC1 cytotox
COc1cc(C(=O)NCCc2ccc(S(=O)(=O)N3CCCC3)cc2)cc(OC)c1OC	0	0	0	0	0
CCn1nnc(NC(=O)c2cccnc2)n1	0	0	0	0	-
COc1cccc(/C=N/NC(=O)Cn2nc(C)c([N+](=O)[O-])c2C)c1O	0	0	0	0	-
CC(C)CO/C(=N/S(=O)(=O)c1ccccc1)c1ccccc1	0	0	0	0	0
CCC1CCc2c(sc(NC(=O)CSc3nc(-c4ccco4)cc(C(F)(F)F)n3)c2C#N)C1 (stereo unspecified)	0	0	0	0	0
CC(C)CCN(C(=O)c1cn2ccccc2n1)c1c(N)n(Cc2ccccc2)c(=O)[nH]c1=O	-	-	-	0	-
CC1(C)CC(=O)c2sc(NC(=O)c3ccccc3)nc2C1	88	52	0	-	52
COc1cccc2sc3ccc(C#CC4(O)CCCCC4)cc3c(=O)c12	-	-	-	54.4	-
COc1ccc2oc(C(=O)OCC(=O)N(C)C3CCCCC3)c(C)c2c1	-	-	-	0	-
CN(C)S(=O)(=O)c1ccc(C(=O)Nc2ccc3nc(N4CCOCC4)sc3c2)cc1	-	-	-	0	-
CCOC(=O)C1CCN(S(=O)(=O)c2ccc(NC(=O)OC)cc2)CC1	0	0	0	0	0
O=C(Nc1nsc(-c2ccccc2)n1)c1cccs1	79.4	0	0	51.2	0

Screens: PubChem, Sanford-Burnham Center for Chemical Genomics
